# Bioassay records deposited in PubChem by Johns Hopkins Ion Channel Center.
# KCNQ1 block – human KCNQ1 channel inhibition; B-score at 10 µM; AID 2642; CHO-K1 KCNQ1, FluxOR thallium flux fluorescence; hits give high values; P51787; hit rate 1.3% among 310,000;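 active means compounds whose thallium flux B-score, printed positive for inhibition, exceeds three library SD while starting fluorescence stays within three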;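 further: channel opened by potassium depolarization with thallium stimulus after 20 min compound exposure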
# hERG protect – compounds protecting human hERG from proarrhythmic drug block; CHO-hERG, FluxOR thallium flux, dofetilide IC70 present; activation (rescue from dofetilide block), less the hit threshold, % at 10 µM; hit rate 0.51% among 310,000; AID 1511;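 active means activation above the mean of controls blocked by dofetilide plus 5 SD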;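 further: thallium influx through hERG after potassium depolarization seen as dye fluorescence rise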
# Kir21 block – blocks the mouse Kir2.1 inward-rectifier potassium channel; HEK293-Kir2.1, FluxOR thallium flux fluorescence; hits give low values; AID 1672; hit rate 0.85% among 310,000; B-score at 10 µM; P35561;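 active means fluorescence ratio B-score at or below minus 3 SD of library scores, with starting-brightness B-score within 2 SD, cut at about -4.2 in these data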;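 further: channel flux triggered by added potassium and thallium sulfate stimulus; B-score of peak minus minimum fluorescence over baseline after thallium stimulus; more negative B-score means stronger Kir2.1 block with less thallium influx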
# KCNK9 block – human KCNK9 channel inhibition; HEK293 KCNK9, FluxOR thallium flux fluorescence; hits give low values; B-score at 10 µM; hit rate 1.2% among 310,000;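 active means ratio B-score over 3 SD below the library mean, with starting fluorescence within 5 SD of its mean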;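 further: negative B-score means less thallium flux so channel inhibition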
# KCNK3 block – human KCNK3 channel inhibition, primary screen; AID 602410; hit rate 0.84% among 340,000; O14649; B-score at 10 µM; CHO-KCNK3 thallium flux, FluxOR fluorescence; hits give low values;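 active means B-score under library mean minus 4 SD, starting fluorescence ratio at most library mean plus 5 SD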;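 further: more negative B-score means stronger inhibition of thallium flux through KCNK3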
# Target sequence (O14649 whole entry, looked up): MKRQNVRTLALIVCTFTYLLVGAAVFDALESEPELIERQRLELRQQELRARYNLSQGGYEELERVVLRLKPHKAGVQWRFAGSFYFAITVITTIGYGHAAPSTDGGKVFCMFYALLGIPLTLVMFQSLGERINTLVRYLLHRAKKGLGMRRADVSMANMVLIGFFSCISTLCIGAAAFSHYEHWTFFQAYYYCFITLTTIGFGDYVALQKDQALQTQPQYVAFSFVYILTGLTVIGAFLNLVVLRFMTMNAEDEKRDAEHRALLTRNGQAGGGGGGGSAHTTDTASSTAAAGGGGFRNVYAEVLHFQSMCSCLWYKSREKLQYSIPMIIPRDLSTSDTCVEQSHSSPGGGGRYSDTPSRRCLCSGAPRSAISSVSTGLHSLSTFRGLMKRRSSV
# KCNQ1 pot – human KCNQ1 channel potentiation or activation. B-score at 10 µM. AID 2648. hit rate 0.35% among 310,000. CHO-K1 KCNQ1, thallium flux FluxOR fluorescence; hits give high values. P51787;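 active means fluorescence ratio B-score, a plate-corrected score, at least three library SD, with initial intensity B-score within 5 SD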
#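 System: CHO-K1 cells stably expressing KCNQ1 / Medium: assay buffer for compound exposure, DMSO matched across wells / Reagent: thallium- and potassium-containing depolarizing buffer / Compound: one concentration, matched DMSO / Incubation: 20 min compound pretreatment at room temperature / Measured by: kinetic FluxOR fluorescence, 10 s baseline plus 110 s post-stimulus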
# The depositor's hits bear a star; i = inactive; . = no result shown. Only some compounds are listed: those with a hit (about 3.7% of all), similar ones and a draw of the others.
SMILES,KCNQ1 block,hERG protect,Kir21 block,KCNK9 block,KCNK3 block,KCNQ1 pot
Cc1nc(SCC(=O)N2CCOCC2)c2c(C)c(C)sc2n1,i,-4,1,i,i,i
S=c1nc[nH]c2c1cnn2-c1ccccc1,i,1,-1.1,i,i,19*
Cc1coc2c1c(C)cc1oc(=O)c(CC(=O)N[C@@H](C)C(=O)O)c(C)c12,i,-5,-0.35,i,i,i
CSc1nc2sc3c(c2c(=S)[nH]1)CC(C)(C)OC3,i,56*,-0.63,i,i,82*
CCCCCc1nnc(NC(=O)CN2C(=O)C3CCCCC3C2=O)s1 (stereo unspecified),i,-11,0.03,i,i,i
Cc1ccsc1/C=N/Nc1ncc(Cl)cc1Cl,6*,-9,-0.65,i,i,i
O=C(COc1ccc(Cl)cc1)NCCNC(=O)c1ccccn1,i,-5,-0.55,i,i,i
COc1ccc2nc(N3C(=O)/C(=C/c4ccccc4)NC3=S)sc2c1,i,63*,0.8,i,i,62*
CCOC(=O)c1c(S(=O)(=O)NCc2ccco2)c(C)n(C)c1C,i,-1,-0.79,i,i,i
COc1ccc(CCn2c(S)nc3ccccc3c2=O)cc1,i,4,0.06,i,i,8*
CN(C)CCCn1c2c(c(SCC(=O)Nc3nccs3)nc1=O)CCC2,i,-10,-0.67,i,i,i
O=C(C(Cc1ccccc1)n1cccc1)N1CCN(Cc2ccccc2)CC1 (stereo unspecified),i,-22,1.6,i,i,i
Cc1ccc(S(=O)(=O)NC(C(=O)Oc2ccc3c(C(F)(F)F)cc(=O)oc3c2)c2ccccc2)cc1 (stereo unspecified),6*,-12,-3.4,i,i,i
Cc1ccc(C2=N/C(=C\c3c(C)nn(-c4ccccc4)c3N3CCCC3)C(=O)O2)cc1,9*,-18,0.96,i,i,i
Cc1nn(C(C)C(=O)NCc2cccs2)c(C)c1[N+](=O)[O-] (stereo unspecified),i,-5,0.06,i,i,i
O=C(c1cc2nc(-c3cccs3)cc(C(F)(F)Cl)n2n1)N1CCCc2ccccc21,i,-8,-1.5,-6.7*,i,i
Cc1nc(NCc2cccnc2)c2c3c(sc2n1)CC(C)CC3 (stereo unspecified),i,52*,-0.41,i,i,38*
Cc1ccc(C(C)C)c(OCC(O)CN(C)Cc2ccccc2)c1 (stereo unspecified),i,-13,-9.7*,i,i,i
Fc1ccc(NC(=S)Nc2nccs2)cc1,i,10*,1.3,i,i,i
COc1nc(N)nc(N)c1NS(=O)(=O)c1ccc(C)cc1,i,-10,-0.02,i,i,i
CC(C)(C)OC(=O)N[C@@H](Cc1ccccc1)C(=O)N[C@@H](CO)[C@H](O)[C@@H]1C[C@@H]1C(=O)NC1CCCCC1,.,.,.,.,i,.
O=C(CSc1nc2sc3c(c2c(=O)n1-c1ccccc1)CCCC3)N/N=C/c1ccccc1C(=O)O,i,-8,0.3,i,i,i
C[C@H]1CN=C(Nc2ccccc2)N1CCCC1CCCCC1,i,-8,-0.24,i,i,i
CCOC(=O)[C@@H]1[C@H]2COc3ccccc3[C@@H]2N2C(=O)N(c3ccc(C)cc3)C(=O)[C@]12C,i,-4,0.22,i,i,i
Cc1c(NC(=O)Nc2ccc(Cl)c(Cl)c2)sc(=S)n1C,8*,-11,2,i,i,i
SMILES,KCNQ1 block,hERG protect,Kir21 block,KCNK9 block,KCNK3 block,KCNQ1 pot
O=c1oc2cc(O)ccc2c2c1CCCC2,i,-24,-6.5*,i,i,i
c1ccc(C[C@H]2CN=C(Nc3ccccc3)N2CCCC2CCCC2)cc1,i,-20,-5.6*,i,i,i
CC(C(=O)NCCCc1ccccc1)n1cccc1C(=O)c1ccccc1 (stereo unspecified),i,-11,-6.4*,i,i,i
CCOc1nc2cnccc2n(CC(=O)Nc2c(C)cccc2CC)c1=O,i,-8,-0.07,i,i,i
Cc1ccnc(N2C(=O)c3cccc4c([N+](=O)[O-])ccc(c34)C2=O)c1,7*,-13,-1,i,i,i
N#C/C(=C\c1cccnc1)C(=O)Nc1cccc(Cl)c1,i,8.5*,-2.5,i,i,i
CC1CCC(n2c(=S)[nH]c3ccccc3c2=O)CC1 (stereo unspecified),i,18*,-2.2,i,i,56*
CN(C)CCCNc1c2ccccc2nc2ccccc12,i,-7,-0.46,i,i,i
Cc1cccc(NC(=S)c2nc3ccccc3s2)c1,i,43*,-2,i,i,10*
CCCc1nc2c(s1)CCc1onc(-c3ccc(Cl)cc3)c1-2,i,-6,0.47,-7.1*,i,i
CC(=O)Nc1ccc(N/C=C/C(=O)c2ccc(C)o2)cc1,i,-5,-0.76,i,i,i
Cc1ccc(-n2ncc3c(=O)n(CC(=O)N4CCN(c5ccccc5F)CC4)cnc32)cc1C,i,0,2.5,i,i,7*
CCN1CCN(S(=O)(=O)c2ccc(Cl)c(C(=O)N(C)CC(=O)Nc3c(C)cccc3C)c2)CC1,.,.,.,.,i,.
Cc1ccc(Oc2ccc(OCC(=O)NC(CC(C)C)C(=O)O)cc2)cc1 (stereo unspecified),i,4.9*,-1.5,i,i,i
CCCCOC(=O)c1cc(C)nc2ccc(Br)cc12,i,6.5*,-0.62,i,i,i
COc1ccc(NC(=O)CN(c2ccc(OC)c(Cl)c2)S(=O)(=O)c2ccccc2)c(OC)c1,6*,-1,-0.25,i,i,i
O=S(Cc1ccc(Cl)cc1)c1ccccc1 (stereo unspecified),.,.,.,.,i,.
C[C@@H](CC#N)CN1CC[C@H](C(C)(C)C)CCC1=O,i,5.0*,-1.2,i,i,i
c1ccc(-c2nnsc2-c2ncc[nH]2)cc1,i,4.7*,-1.2,i,i,i
